From PubChem BioAssay
D1 mod – D1 CRE-luciferase signal change, two-sided – cell-based, HEK293 D1, dopamine EC30, D1 allosteric modulator project, primary screen. dopamine EC30 potentiation; actives deviate in either direction. B-score at 10 µM. 58,000 tested, 5.9% active. AID 641, 2007;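 active = luminescence count or its row- and column-corrected plate score outside the 99.7% band of the plate's sample wells, on either side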
Target sequence (P21728 whole entry, looked up): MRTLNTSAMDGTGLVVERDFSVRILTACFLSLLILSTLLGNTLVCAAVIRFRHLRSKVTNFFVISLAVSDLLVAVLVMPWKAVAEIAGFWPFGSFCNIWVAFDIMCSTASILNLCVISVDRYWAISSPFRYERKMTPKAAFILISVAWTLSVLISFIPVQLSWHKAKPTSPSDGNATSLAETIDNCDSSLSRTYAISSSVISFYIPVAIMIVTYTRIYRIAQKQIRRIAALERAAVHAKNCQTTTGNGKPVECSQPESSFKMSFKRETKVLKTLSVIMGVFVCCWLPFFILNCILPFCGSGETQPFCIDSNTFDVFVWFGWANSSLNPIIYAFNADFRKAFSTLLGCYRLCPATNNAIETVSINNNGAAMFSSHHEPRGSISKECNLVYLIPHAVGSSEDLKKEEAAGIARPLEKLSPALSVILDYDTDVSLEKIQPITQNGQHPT
HEK293 NFkB inh – inhibitors of PMA/ionomycin-induced NF-kB reporter, primary screen, antigen receptor NF-kB inhibitor project, cell-based, HEK-293 luciferase reporter, luminescence; AID 465, 2006; HEK-293 NF-kB luciferase reporter; inhibition, % at 3 µM; 62,000 tested, 0.21% active;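 active = inhibition above the mean of all tested compounds plus 3 SD, cut at about 40% in these data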;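 also: 0% = stimulated DMSO wells and 100% = 10 µM reference inhibitor 5653914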
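System – HEK-293 cells with stable firefly luciferase reporter driven by four HIV NF-kB elements · Doses – one dose, 3 µM · Schedule – 1 h compound pre-incubation, 16 h PMA/ionomycin at 37 °C · Technique – luminescence from luciferase substrate reagent · Measure – percent inhibition normalized per plate to DMSO and reference-inhibitor controls · Replicates – tested once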
BAP1 block – inhibitors of BAP1 deubiquitinase, primary screen, biochemical, Ub-AMC fluorescence, kinetic. Ubiquitin carboxyl-terminal hydrolase BAP1 (Homo sapiens), Q92560. recombinant BAP1, Ub-AMC hydrolysis fluorescence kinetic; active compounds read low. calls only at 20 µM. 72,000 tested, 0.48% active;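 active = activity remaining at or below 50% of control, provided the compound also passes the data quality filters; inactive = the rest, including low values that fail the filters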;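 also: 100% = DMSO wells rate and 0% = substrate alone blank rate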
M1 ag – M1 muscarinic receptor agonists, primary screen, CHO-M1 cells, Fluo-4 calcium, agonist mode | B-score at 10 µM | Fluo-4 calcium fluorescence; active compounds read high | AID 626, 2007 | 64,000 tested, 3% active;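 active = fluorescence rise, raw or as B-score row- and column-corrected plate score, outside the 99.7% band of its plate's samples, either direction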
DAT uptake mod – changed hDAT dopamine uptake under cocaine IC80, either direction, primary screen, cocaine antagonist project, cell-based, LLC-PK1 hDAT, [14C]-dopamine uptake, MLSMR. Sodium-dependent dopamine transporter (Homo sapiens), Q01959. LLC-PK1 hDAT cells, [14C]-dopamine uptake with cocaine IC80; actives deviate in either direction. B-score at 10 µM. 110,000 tested, 1.3% active. AID 449768, 2010;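 active = Z score or B-score, a plate-position-corrected score, falls beyond the plate's 99.7% confidence bounds, in either direction; inactive = both scores lie inside the 99.7% bounds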;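 also: scored against the spread of the other compound wells on the same plate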
M1 antagonist – antagonists of rat M1 muscarinic receptor; Muscarinic acetylcholine receptor M1 (Rattus norvegicus), P08482; CHO-M1 cells, Fluo-4 calcium, ACh EC80 antagonist mode; active compounds read low; B-score at 10 µM; 64,000 tested, 3.4% active; AID 628, 2007;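 active = calcium fluorescence response, raw or row-and-column corrected B-score, differing from the plate sample mean either way at a set confidence level, mostly lower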
* marks the source's active call; other numbers are inactive results; i = inactive; · = not tested or not shown; + = active, no number. Hits are enriched below; roughly 7.2% of the tested compounds scored in any of these assays.

SMILES | D1 mod | HEK293 NFkB inh | BAP1 block | M1 ag | DAT uptake mod | M1 antagonist
O=C(CSC1=NCCS1)N1CCOCC1 | · | 9.0 | i | -1.48 | -0.35 | 2.1*
O=C1NC(=S)N/C1=C/c1cccc([N+](=O)[O-])c1O | · | · | · | · | -0.193 | ·
Cc1ccc(C2(C)NC(=S)N(c3ccccc3)N2)cc1 (stereo not given) | · | · | i | · | · | ·
COc1ccc(OC)c(NC(=O)CN(c2ccc(C)cc2)S(=O)(=O)c2c(C)noc2C)c1 | 4.63* | 4.9 | i | 0.0344 | -0.00503 | -0.246
Cc1cccc(-n2ccnc2SCC(=O)Nc2ccc3c(c2)OCCO3)c1 | -1.38 | -7.2 | i | 0.209 | 1.84* | -0.796
O=C(NCc1ccncc1)C1CCCCC1 | · | · | · | · | -7.99* | ·
Cc1ccc2nsnc2c1S(=O)(=O)N1CCN(CCc2ccccc2)CC1 | -4.65* | 27.6 | i | -0.298 | 4.34* | 0
O=C(c1cc(-c2ccc(Cl)cc2Cl)on1)N1CCOCC1 | -4.56* | -40.1 | · | 0 | 0.541 | 0
O=C(Nc1nncs1)c1ccccc1I | · | · | i | · | · | ·
CCCCNC(=O)CCC(=O)Nc1ncc(-c2ccc(C)cc2)n1C | -0.595 | -4.8 | i | 1.75 | 1.72 | 0.0111
Cc1ccc(S(=O)(=O)NCCN(CCNS(=O)(=O)c2ccc(C)cc2)S(C)(=O)=O)cc1 | -5.28* | 18.2 | i | 1.03 | 0.532 | -0.275
O=c1cc(CSc2ccc(S(=O)(=O)N3CCCCC3)cn2)nc2sccn12 | -4.52* | 5.0 | i | 0.742 | 0.157 | 0.889
c1ccc2[nH]c(CCCCCCCCc3nc4ccccc4[nH]3)nc2c1 | · | · | i | · | · | ·
CCOc1ccc2nc(NC(=O)c3ccoc3C)sc2c1 | -5.56* | -41.9 | i | 0.365 | 1.97 | -0.0538
O=C(Nc1nnc(CCc2ccccc2)s1)c1cccc(Br)c1 | · | · | i | · | · | ·
CN1C(=O)C(=O)/C(=C(/O)c2ccc(Cl)cc2)C1c1cccc([N+](=O)[O-])c1 (stereo not given) | · | · | i | · | · | ·
COc1ccccc1NC(=O)c1cc(C(C)(C)C)oc1C | · | · | i | · | · | ·
O=C(Nc1cccnc1)c1ccc(Oc2ccccc2)cc1 | -6.38* | 12.0 | i | -0.334 | 0.366 | -0.474
O=c1cc(-c2ccccc2)[nH]n1-c1ccc([N+](=O)[O-])cc1 | · | · | · | · | -2.48* | ·
Cc1onc(-c2ccccc2Cl)c1C(=O)N1CCCc2ccccc21 | -0.656 | 14.2 | i | -0.0788 | -0.723 | -0.827
CCCc1nnc2n1N=C(c1ccc(OC)cc1)CS2 | · | · | i | · | · | ·
COc1ccccc1NC(=O)CN1C(=O)C(C)Oc2ccccc21 (stereo not given) | -0.146 | 18.6 | i | -3.39* | 0.554 | 0.231
O=C(C1COc2ccccc2O1)N1CCOCC1 (stereo not given) | -1.3 | 9.9 | i | -0.525 | -0.814 | 0.55
COc1cc(C(=O)Nc2nc3c(s2)CC(C)CC3)cc(OC)c1OC (stereo not given) | · | · | i | · | · | ·
CCN(CC)CCNC(=O)CCCCn1c(=S)[nH]c2c([nH]c3ccc(OC)cc32)c1=O | 0.934 | 12.6 | i | -0.404 | 2.59* | -1.16
SMILES | D1 mod | HEK293 NFkB inh | BAP1 block | M1 ag | DAT uptake mod | M1 antagonist
CN1C(=O)N(c2cccc3ccccc23)C(C)(O)CC1(C)C (stereo not given) | · | · | i | · | · | ·
Cc1ccc(N2C(=O)CC(Sc3nc4ccccc4o3)C2=O)cc1Cl (stereo not given) | · | · | · | · | -7.16* | ·
CCOc1ccc(S(=O)(=O)Nc2ccc(Cl)cn2)c(C)c1C | -2.56* | -14.4 | i | 0.0243 | 0.686 | 0.0044
CC(C)COc1ccc(C(=O)NCc2ccco2)cc1 | 0.0651 | 13.4 | · | 0.783 | -7.84* | -0.0269
O=C1NC(=S)N/C1=C/c1cc([N+](=O)[O-])ccc1O | · | · | · | · | -2.13* | ·
COc1ccc(C(=O)Nc2cc3ccccc3oc2=O)cc1OC | · | · | i | · | · | ·
Cc1cc2c(cc1C)NC(c1c(C)n(C)n(-c3ccccc3)c1=O)C1=C(CC(C)(C)CC1=O)N2 (stereo not given) | -0.565 | 0.2 | i | 46.6* | 0.733 | -0.379
COc1ccc(/C=N\n2nnc3ccccc32)cc1 | -3.85* | -3.9 | i | 0.0118 | -1.66 | -0.00356
c1ccc2nc3ccccc3nc2c1 | · | · | · | · | -1.09 | ·
COc1ccc(NC(=O)N2CCC(c3nc(-c4cccs4)no3)CC2)cc1 | -0.934 | 20.7 | i | -0.43 | · | -0.822
Cc1ccc(Cl)cc1N1CCN(S(=O)(=O)c2ccc3c(c2)OCCO3)CC1 | -0.28 | -3.4 | i | -0.564 | -1.02 | -0.678
Cn1c(=O)n(Cc2ccc(Cl)cc2)c(=O)c2c1nc1n2CCN1Cc1ccco1 | 0.171 | 21.7 | i | -2.31* | 0.0623 | -1.05
Cn1cccc1Cc1nnc(SCC(=O)Nc2ccc3c(c2)OCCO3)n1CCc1ccccc1 | -0.303 | 21.4 | i | 0.924 | 2.54* | 0.0214
CC(C)(C)CC(=O)Nc1nnc(C(F)(F)F)s1 | · | · | · | · | 2.83* | ·
CCC(=O)c1ccc(OCC(=O)N2CCc3cc(OC)c(OC)cc3C2)cc1 | 2.15 | 10.1 | i | -0.324 | -0.688 | 0.0632
COc1ccc(CN2CCN(S(=O)(=O)c3ccccc3)CC2)cc1Br | · | · | · | · | -0.974 | ·
CCCCN(C)Cc1c(O)ccc2c3c(c(=O)oc12)CCC3 | · | · | i | · | · | ·
CCCCNC(=O)NC1(C(F)(F)F)Oc2ccccc2O1 | · | · | · | · | -1.88* | ·
CCSC1=C(C#N)C2(CCCC2)C(C#N)=C(N)N1 | 1.45 | 23.3 | i | -0.729 | -2.72* | 0.00222
COc1ccc2nc(NC(=O)C3CCN(S(=O)(=O)c4cccs4)CC3)sc2c1 | · | · | · | · | 2.81* | ·
CS(=O)(=O)Nc1ccc(C(=O)OC2CCCCC2)cc1 | · | · | i | · | · | ·
Cc1cc2c(cc(C(=O)N3CCC(C(=O)NC4CCCC4)CC3)n2Cc2c(F)cccc2Cl)o1 | · | 7.1 | i | 6.2* | 0.0341 | 0.0635
O=C1C(Cl)=C(N2CCN(c3ccccc3)CC2)C(=O)N1c1cccc(Cl)c1 | · | · | i | · | · | ·
O=C(CC1(O)C(=O)N(Cc2ccc3c(c2)OCO3)c2ccccc21)c1ccccc1 (stereo not given) | 1.19 | 11.3 | i | -0.119 | 1.49 | -0.607
O=C(Nc1ccc(-c2nc3cc(Cl)ccc3o2)cc1)C1CCCO1 (stereo not given) | · | · | · | · | 0.807 | ·
Cc1ccnc(NC(=O)Nc2cccc(F)c2)c1 | -5.33* | -33.9 | i | -1.34 | 0.155 | -0.168
